According to ChEMBL document CHEMBL2429803, “Animal toxicity of hairpin pyrrole-imidazole polyamides varies with the turn unit” (J Med Chem, 2013):
Activity calls are given as the source filed them. The rule behind the calls is not given here.

What was measured:
[1] = Drug uptake in human LNCAP cell nucleus at 2 uM after 24 hrs by confocal microscopic analysis; format: ADME, cell-based
Outline: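 LNCaP cells incubated 24 h with 2 μM of the fluorescein-conjugated polyamide. Nuclear localization imaged by confocal microscopy.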

Mus musculus [2] = assay: Toxicity in C57BL/6J mouse assessed as weight loss at 1 mg/kg, sc administered every 3 days for a cycle of 3 injections; format: organism-based; design: dose 1 mg/kg, route subcutaneous; settings: in vivo, 72 h
Outline: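 8-week-old male C57BL/6J mice, acclimated 3 days, groups of three, dosed sc in 25% DMSO/saline vehicle once every 3 days, sacrificed 2 days after the last injection. Body weight recorded on injection days and at end point; humane end point set at visible duress or >15% loss of original body weight.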

Mus musculus [3] = assay: Acute toxicity in C57BL/6J mouse at 1 to 10 mg/kg, sc after 9 days; format: organism-based; design: dose 1-10 mg/kg, route subcutaneous; settings: in vivo, 216 h
Outline: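 Single sc injection in male 8-week-old C57BL/6J mice (1, 3 or 10 mg/kg in 25% DMSO/saline; n = 4 per group), followed for 9 days with daily weighing, then sacrifice. Toxicity was assessed by blinded histopathology of two mice per group and by blinded serum ALT, AST, total bilirubin, BUN and creatinine from retroorbital blood of all mice.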

Mus musculus [4] = assay: Acute toxicity in C57BL/6J mouse assessed as lesions in stomach at 1 to 10 mg/kg, sc after 9 days; format: organism-based; design: dose 1-10 mg/kg, route subcutaneous; settings: in vivo, 216 h
Outline: (§1)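 Male C57BL/6J mice, 8 weeks old, received a single sc dose (1, 3 or 10 mg/kg in 25% DMSO/saline, n = 4 per group) and were sacrificed after 9 days. Two representative animals per group were fixed in 10% formalin. Cecum, duodenum, heart, ileum, kidney, liver, lung, pancreas, spleen and stomach were examined blind by a veterinary pathologist and lesions graded mild, moderate or severe.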

Mus musculus [5] = assay: Acute toxicity in C57BL/6J mouse assessed as ALT level at 3 mg/kg, sc after 9 days; format: organism-based; design: dose 3 mg/kg, route subcutaneous; settings: in vivo, 216 h
Outline: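 Male C57BL/6J mice, 8 weeks old, acclimated 3 days, then given a single sc injection of 1, 3 or 10 mg/kg in 25% DMSO/saline (4 per group). Weighed daily for 9 days, then sacrificed. Serum taken by retroorbital bleed and spun at 6000 rpm for 5 min. ALT, AST, total bilirubin, BUN and creatinine measured by an outside lab, blinded.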

LNCaP [6] = assay: Reduction in cellular RPB1 level in human LNCAP cells at 10 uM after 72 hrs by ELISA; format: functional, cell-based
Outline: (§2)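 LNCaP cells treated 72 h at 10 μM. DMSO vehicle and 1 μM doxorubicin for 24 h served as controls. RPB1 measured with an RPB1-specific ELISA and total p53 with a pan-p53 ELISA. Biological triplicates.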

[7] = Metabolic stability in human liver microsomes after 1 hr by LC/MS/MS analysis in presence of NADPH; format: ADME, Microsome; settings: read-out: Stability
Outline: (§3)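 Compound incubated at 37 °C for 60 min with 1 mg/mL human or mouse liver microsomes in 100 mM KH2PO4, 3 mM MgCl2, pH 7.4, with 2 mM NADPH or without it. Stopped with ice-cold methanol, then precipitate removed. Analyzed by LC/MS/MS as % remaining versus time zero. Duplicates.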

[8] = Metabolic stability in mouse liver microsomes after 1 hr by LC/MS/MS analysis in presence of NADPH; format: ADME, Microsome; settings: read-out: Stability; outline: as §3
Mus musculus [9] = assay: Toxicity in NSG immunocompromised mouse model xenografted with human LNCAP cells assessed as weight loss at 1 mg/kg, sc administered once every 3 days for a cycle of six injections; format: organism-based; design: dose 1 mg/kg, route subcutaneous; settings: in vivo, 72 h
Outline: (§4)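 Male NSG mice engrafted in the left flank with 2.5 million LNCaP cells in 1:1 media/matrigel; dosing began at ~200 mm3 tumours (0.5 × L × W2). Compound or vehicle given sc in 20% DMSO/normal saline once every 3 d for six injections, n = 14 per group; weight and general health checked daily, sacrifice 2 days after final injection.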

LNCaP [10] = assay: Induction in cellular p53 level in human LNCAP cells at 10 uM after 72 hrs by ELISA; format: functional, cell-based; outline: as §2
Mus musculus [11] = assay: Toxicity in C57BL/6J mouse assessed as total WBC count at 1 mg/kg, sc administered once every 3 days for a cycle of six injections measured 2 days post last injection; format: organism-based; design: dose 1 mg/kg, route subcutaneous; settings: in vivo, 48 h
Outline: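 Male C57BL/6J mice, blood taken by retroorbital bleed before dosing; after 1 week recovery, sc injections once every 3 d in 20% DMSO:normal saline, six injections; bled again at end point (2 days after final injection). K2EDTA blood sent for hematology (WBC, RBC, hemoglobin, neutrophils, lymphocytes); n = 5, mean with std.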

Mus musculus [12] = assay: Acute toxicity in C57BL/6J mouse assessed as lesions in GI tract at 1 to 10 mg/kg, sc after 9 days; format: organism-based, Gastrointestinal tract; design: dose 1-10 mg/kg, route subcutaneous; settings: in vivo, 216 h; outline: as §1
[13] = Metabolic stability in human liver microsomes after 1 hr by LC/MS/MS analysis; format: ADME, Microsome; settings: read-out: Stability; outline: as §3
LNCaP [14] = assay: Induction in IGFBP3 level in human LNCAP cells after 72 hrs by RT-PCR analysis; format: functional, cell-based
Outline: (§5)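 LNCaP cells, 50 000 per well, adhered 36–48 h, then treated with 1, 3 or 10 μM for 72 h. Total RNA extracted on columns and transcripts quantified by RT-qPCR.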

Mus musculus [15] = assay: Toxicity in NSG immunocompromised mouse model xenografted with human LNCAP cells assessed as distress at 1 mg/kg, sc administered once every 3 days for a cycle of six injections; format: organism-based; design: dose 1 mg/kg, route subcutaneous; settings: in vivo, 72 h; outline: as §4
LNCaP [16] = assay: Induction in p21 level in human LNCAP cells after 72 hrs by RT-PCR analysis; format: functional, cell-based; outline: as §5
LNCaP [17] = assay: Cytotoxicity against human LNCAP cells after 72 hrs by WST-1 assay; format: functional, cell-based
Outline: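 LNCaP cells seeded at 5000–7500 per well and left to adhere 36–48 h. Compound added in fresh medium for 72 h. Metabolic activity read by WST-1 and IC50 derived from the dose–response. Biological triplicates.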

Mus musculus [18] = assay: Toxicity in C57BL/6J mouse assessed as total RBC count at 1 mg/kg, sc administered once every 3 days for a cycle of six injections measured 2 days post last injection; format: organism-based; design: dose 1 mg/kg, route subcutaneous; settings: in vivo, 48 h
Outline: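 Five male C57BL/6J mice bled retroorbitally into K2EDTA tubes at baseline. After 1 week of recovery they were given 1 mg/kg sc in 20% DMSO/saline every 3 days for six injections, then bled again at the end point. Hematology (WBC, RBC, hemoglobin, neutrophils, lymphocytes) measured externally. Mean of five animals, ± std.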

LNCaP [19] = assay: Antitumor activity against human LNCAP cells xenografted in NSG immunocompromised mouse model assessed as tumor growth inhibition at 1 mg/kg, sc administered once every 3 days for a cycle of six injections measured 2 days post last injection relative to control; format: functional; settings: route subcutaneous
Outline: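 Male NSG mice engrafted in the left flank with 2.5 million LNCaP cells in 1:1 media/matrigel. Treatment began at ~200 mm3 (0.5 × L × W2): 1 mg/kg sc in 20% DMSO/normal saline, or vehicle alone, every 3 days for six injections, 14 mice per group. Sacrificed 2 days after the last dose. Tumor weights compared with vehicle (T/C).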

Mus musculus [20] = assay: Toxicity in C57BL/6J mouse assessed as morbidity at 1 mg/kg, sc administered every 3 days for a cycle of 3 injections; format: organism-based; design: dose 1 mg/kg, route subcutaneous; settings: in vivo, 72 h
Outline: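 Male C57BL/6J mice, 3 per group, given 1 mg/kg sc every 3 days. Weight recorded on injection days. Watched for signs of duress. Humane end point was visible duress or weight loss over 15% of starting body weight.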

Mus musculus [21] = assay: Acute toxicity in C57BL/6J mouse assessed as lesions in lungs at 1 to 10 mg/kg, sc after 9 days; format: organism-based; design: dose 1-10 mg/kg, route subcutaneous; settings: in vivo, 216 h; outline: as §1
Mus musculus [22] = assay: Acute toxicity in C57BL/6J mouse assessed as lesions in heart at 1 to 10 mg/kg, sc after 9 days; format: organism-based; design: dose 1-10 mg/kg, route subcutaneous; settings: in vivo, 216 h; outline: as §1
LNCaP [23] = assay: Genotoxicity in human LNCAP cells assessed as DNA strand breaks at 10 uM after 48 hrs by comet assay; format: toxicity, cell-based
Outline: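 LNCaP cells, 100 000 per well, adhered 36–48 h, then treated 48 h at 10 μM (5 μM doxorubicin for 4 h as control). Alkaline comet assay imaged at 10× by confocal microscopy. More than 100 comets scored per condition. Damage reported as % DNA in tail.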

LNCaP [24] = assay: Induction in GADD45A level in human LNCAP cells after 72 hrs by RT-PCR analysis; format: functional, cell-based; outline: as §5
[25] = Metabolic stability in mouse liver microsomes after 1 hr by LC/MS/MS analysis; format: ADME, Microsome; settings: read-out: Stability; outline: as §3
Mus musculus [26] = assay: Acute toxicity in C57BL/6J mouse assessed as lesions in pancreas at 1 to 10 mg/kg, sc after 9 days; format: organism-based; design: dose 1-10 mg/kg, route subcutaneous; settings: in vivo, 216 h; outline: as §1
[27] = Drug uptake in nucleus of C57BL/6J mouse liver at 3 mg/kg, sc after 24 hrs by confocal microscopic analysis; format: ADME, organism-based; design: dose 3 mg/kg, route subcutaneous; settings: in vivo
Outline: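 Male C57BL/6J mice, 2 per group, injected with 50 nmol (~3 mg/kg) of fluorescein-conjugated polyamide and sacrificed 24 h later. Liver fixed in 10% formalin for 48 h, cryoprotected in 15% then 30% sucrose, and frozen. Nuclear fluorescence assessed by confocal microscopy in 10 μm sections.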

CN(CCCNC(=O)c1cc(NC(=O)c2cc(NC(=O)c3cc(NC(=O)c4nc(NC(=O)[C@H](N)CCNC(=O)c5cc(NC(=O)c6cc(NC(=O)c7cc(NC(=O)c8nccn8C)cn7C)cn6C)cn5C)cn4C)cn3C)cn2C)cn1C)CCCNC(=S)Nc1ccc(-c2c3ccc(=O)cc-3oc3cc(O)ccc23)c(C(=O)O)c1
Drug uptake [1]: Active

CC(=O)N[C@H](CCNC(=O)c1cc(NC(=O)c2cc(NC(=O)c3cc(NC(=O)c4nccn4C)cn3C)cn2C)cn1C)C(=O)Nc1cn(C)c(C(=O)Nc2cc(C(=O)Nc3cc(C(=O)Nc4cc(C(=O)NCCCN(C)CCCNC(=O)c5cccc(C(=O)O)c5)n(C)c4)n(C)c3)n(C)c2)n1
Activity (Mus musculus [2]): Non-toxic | Activity (Mus musculus [3]): Non-toxic | Activity (Mus musculus [4]): Non-toxic | Activity (Mus musculus [5]): 29 U/L | Activity (LNCaP [6]): Active | remaining at 1 h [7]: > 90% | remaining at 1 h [8]: > 90% | Activity (Mus musculus [9]): Non-toxic | Activity (LNCaP [10]): Active | Activity (Mus musculus [11]): Non-toxic | Activity (Mus musculus [12]): Non-toxic | remaining at 1 h [13]: > 90% | Activity (LNCaP [14]): Dose-dependent effect | Activity (Mus musculus [15]): Non-toxic | Activity (LNCaP [16]): Dose-dependent effect | Activity (LNCaP [17]): Dose-dependent effect | IC50 (LNCaP [17]): 2.1 µM | Activity (Mus musculus [18]): Non-toxic | T/C (LNCaP [19]): 52.4% | Activity (Mus musculus [20]): Non-toxic | Activity (Mus musculus [21]): Non-toxic | Activity (Mus musculus [22]): Non-toxic | Activity (LNCaP [23]): Non-toxic | Activity (LNCaP [24]): Dose-dependent effect | remaining at 1 h [25]: > 90% | Activity (Mus musculus [26]): Non-toxic

CC(=O)N[C@H](CCNC(=O)c1cc(NC(=O)c2cc(NC(=O)c3cc(NC(=O)c4nccn4C)cn3C)cn2C)cn1C)C(=O)Nc1cn(C)c(C(=O)Nc2cc(C(=O)Nc3cc(C(=O)Nc4cc(C(=O)NCCCN(C)CCCNC(=S)Nc5ccc(-c6c7ccc(=O)cc-7oc7cc(O)ccc67)c(C(=O)O)c5)n(C)c4)n(C)c3)n(C)c2)n1
Drug uptake [1]: Active | Drug uptake [27]: Active
